# Published values pooled from the literature.
SMILES,organism,test,system,setting,endpoint,result
Cc1nn(-c2nc3ccc(Cl)cc3s2)c2c1C(=O)c1ccccc1-2,Staphylococcus aureus,"microbial growth, well diffusion",NCIM5021,1000 µg/mL,inhibition zone,11 mm
N#Cc1c(O)c2c(-c3ccc(-c4ccccc4O)cc3)csc2[nH]c1=O,Staphylococcus aureus,microbial growth,NCTC8325,,MIC,> 30 µM
O=C1NC(=S)S/C1=C\c1c2ccccc2c(-c2ccc(N(c3ccccc3)c3ccccc3)cc2)c2ccccc12,Micrococcus luteus,"microbial killing, broth dilution",ATCC10240,,MBC,> 1000 mg/L
O=C(N/N=C/c1ccc([N+](=O)[O-])o1)c1ccc(O)cc1,Escherichia coli,microbial growth,ATCC35218,,MIC90,0.98 mg/L
O=C1NC(=O)[C@@H](c2cn3c4c(cccc24)CCC3)[C@@H]1c1c[nH]c2ccccc12,Staphylococcus aureus,microbial growth,NCTC8325,,MIC,> 30 µM
O=C(O)c1ccc(-n2cc(COc3cccc4cccnc34)nn2)cc1,Escherichia coli,"microbial growth, broth dilution",ATCC25922,,IC50,108 mg/L
O=C1NC(=S)N/C1=C\c1ccc(-c2ccc(N(c3ccccc3)c3ccccc3)cc2)c2ccccc12,Staphylococcus aureus,"microbial killing, broth dilution",ATCC6538,,MBC,> 1000 mg/L
CC(C)Cc1nn(-c2nc3ccc(Cl)cc3s2)c2c1C(=O)c1ccccc1-2,Staphylococcus aureus,"microbial growth, well diffusion",NCIM5021,125 µg/mL,inhibition zone,10 mm
O=C1NC(=S)N/C1=C\c1ccc(-c2ccc(N(c3ccccc3)c3ccccc3)cc2)cc1,Staphylococcus aureus,"microbial killing, broth dilution",ATCC43300,,MBC,> 1000 mg/L
Fc1ccc(-n2cc(COc3cccc4cccnc34)nn2)cc1,Escherichia coli,"microbial growth, broth dilution",ATCC25922,,IC50,405 mg/L
O=C(O)CN1C(=O)/C(=C/c2c3ccccc3c(-c3ccc(N(c4ccccc4)c4ccccc4)cc3)c3ccccc23)NC1=S,Micrococcus luteus,"microbial killing, broth dilution",ATCC10240,,MBC,> 1000 mg/L
Cc1cnc(-c2cnc(NCCNc3ccc(C#N)cn3)nc2-c2ccc(Cl)cc2Cl)[nH]1,Staphylococcus aureus,microbial growth,NCTC8325,,MIC,> 30 µM
Cc1ccc(C(C)C)cc1OCc1cn(-c2ccc([N+](=O)[O-])cc2)nn1,Escherichia coli,"microbial growth, broth dilution",ATCC25922,,IC50,532 mg/L
O=C1NC(=S)S/C1=C\c1ccc(-c2ccc(N(c3ccccc3)c3ccccc3)cc2)c2ccccc12,Micrococcus luteus,"microbial killing, broth dilution",ATCC10240,,MBC,> 1000 mg/L
Cc1ccc2nc(-n3nc(CC(C)C)c4c3-c3ccccc3C4=O)sc2c1,Staphylococcus aureus,"microbial growth, well diffusion",NCIM5021,1000 µg/mL,inhibition zone,14 mm
Cc1ccc(C(C)C)cc1OCc1cn(-c2ccc(F)cc2)nn1,Escherichia coli,"microbial growth, broth dilution",ATCC25922,,IC50,1580 mg/L
COc1ccc2nc(-n3nc(CC(C)C)c4c3-c3ccccc3C4=O)sc2c1,Staphylococcus aureus,"microbial growth, well diffusion",NCIM5021,500 µg/mL,inhibition zone,12 mm
CN(C)C1CCN(C(=O)c2ccc(NC(=O)Nc3ccc(-c4nc(N5CCOCC5)nc(N5CCOCC5)n4)cc3)cc2)CC1,Staphylococcus aureus,microbial growth,NCTC8325,,MIC,> 30 µM
O=C1C=C(OCc2cn(-c3ccc(Cl)cc3)nn2)C(=O)c2ccccc21,Escherichia coli,"microbial growth, broth dilution",ATCC25922,,IC50,306 mg/L
O=C(Nc1ccccc1-c1ccc(F)c(F)c1)c1nccnc1C(F)(F)F,Alternaria solani,microbial growth,,,EC50,0.15 mg/L
CCN1CCN(Cc2ccc(-c3cc4c(N[C@H](C)c5ccccc5)ncnc4[nH]3)cc2)CC1,Staphylococcus aureus,microbial growth,NCTC8325,,MIC,> 30 µM
O=C(O)c1cn(C2CC2)c2cc(N3CCNCC3)c(F)cc2c1=O,Escherichia coli,"microbial growth, broth dilution",ATCC25922,,IC50,0.125 mg/L
O=C(Nc1ccc2c(c1)CCC2)Nc1ccc(Cl)c(C(F)(F)F)c1,Staphylococcus aureus,microbial growth,NCTC8325,24 h,MIC,> 100 µM
Clc1ccc(-n2cc(COc3cccc4cccnc34)nn2)cc1,Escherichia coli,"microbial growth, broth dilution",ATCC25922,,IC50,470 mg/L
O=C(O)CN1C(=O)/C(=C/c2ccc(-c3ccc(N(c4ccccc4)c4ccccc4)cc3)cc2)SC1=S,Micrococcus luteus,"microbial killing, broth dilution",ATCC10240,,MBC,31.3 mg/L
O=S(=O)(c1cccc2cnccc12)N1CCCNCC1,Staphylococcus aureus,microbial growth,NCTC8325,,MIC,> 30 µM
Cc1ccc2nc(-n3nc(C(C)C)c4c3-c3ccccc3C4=O)sc2c1,Staphylococcus aureus,"microbial growth, well diffusion",NCIM5021,125 µg/mL,inhibition zone,12 mm
Cc1ccc(-n2cc(COc3cc(C(C)C)ccc3C)nn2)cc1,Escherichia coli,"microbial growth, broth dilution",ATCC25922,,IC50,289 mg/L
Cc1nn(-c2nc3ccc(Br)cc3s2)c2c1C(=O)c1ccccc1-2,Staphylococcus aureus,"microbial growth, well diffusion",NCIM5021,125 µg/mL,inhibition zone,10 mm
O=C(O)CN1C(=O)/C(=C/c2ccc(-c3ccc(N(c4ccccc4)c4ccccc4)cc3)cc2)NC1=S,Staphylococcus aureus,"microbial killing, broth dilution",ATCC43300,,MBC,3.9 mg/L
[H]/N=C(/N)N[C@H]1[C@H](O)[C@@H](O)[C@H](O[C@@H]2O[C@@H](C)[C@](O)(C=O)[C@H]2O[C@@H]2O[C@@H](CO)[C@H](O)[C@@H](O)[C@@H]2NC)[C@@H](N/C(N)=N\[H])[C@@H]1O,Staphylococcus aureus,"microbial growth, well diffusion",NCIM5021,1000 µg/mL,inhibition zone,30 mm
O=C1NC(=S)N/C1=C\c1c2ccccc2c(-c2ccc(N(c3ccccc3)c3ccccc3)cc2)c2ccccc12,Micrococcus luteus,"microbial killing, broth dilution",ATCC10240,,MBC,> 1000 mg/L
Cc1ccc2nc(-n3nc(C)c4c3-c3ccccc3C4=O)sc2c1,Staphylococcus aureus,"microbial growth, well diffusion",NCIM5021,1000 µg/mL,inhibition zone,12 mm
O=C(Nc1c[nH]nc1-c1nc2ccc(CN3CCOCC3)cc2[nH]1)NC1CC1,Staphylococcus aureus,microbial growth,NCTC8325,,MIC,> 30 µM
